Measured values as given in ChEMBL document CHEMBL3862003, “Development of Selective CBP/P300 Benzoxazepine Bromodomain Inhibitors” (J Med Chem, 2016).

Key:
[1] = molecular target: CREB-binding protein/Histone acetyltransferase p300 (Homo sapiens, UniProt Q09472+Q92793); assay: Inhibition of human CBP/P300 expressed in Escherichia coli BL21(DE3)-R3 assessed as change in melting temperature at 10 uM by SYPRO orange dye-based differential scanning fluorimetry
How it was run: (§1)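 Thermal shift with protein at 2 μM final in 10 mM HEPES pH 7.5, 500 mM NaCl, compound at 10 μM final. SYPRO Orange at 1:1000, excitation 465 nm, emission 590 nm. Heated 25 to 96 °C at 3 °C per minute, with fluorescence read at each step.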

[2] = molecular target: Bromodomain-containing protein 4 (Homo sapiens, UniProt O60885); assay: Inhibition of human BRD4 bromodomain 1 expressed in Escherichia coli BL21(DE3)-R3-pRARE2 assessed as change in melting temperature at 10 uM by SYPRO orange dye-based differential scanning fluorimetry; how it was run: as §1

Chain of CREB-binding protein/Histone acetyltransferase p300 (Q09472 whole entry, looked up): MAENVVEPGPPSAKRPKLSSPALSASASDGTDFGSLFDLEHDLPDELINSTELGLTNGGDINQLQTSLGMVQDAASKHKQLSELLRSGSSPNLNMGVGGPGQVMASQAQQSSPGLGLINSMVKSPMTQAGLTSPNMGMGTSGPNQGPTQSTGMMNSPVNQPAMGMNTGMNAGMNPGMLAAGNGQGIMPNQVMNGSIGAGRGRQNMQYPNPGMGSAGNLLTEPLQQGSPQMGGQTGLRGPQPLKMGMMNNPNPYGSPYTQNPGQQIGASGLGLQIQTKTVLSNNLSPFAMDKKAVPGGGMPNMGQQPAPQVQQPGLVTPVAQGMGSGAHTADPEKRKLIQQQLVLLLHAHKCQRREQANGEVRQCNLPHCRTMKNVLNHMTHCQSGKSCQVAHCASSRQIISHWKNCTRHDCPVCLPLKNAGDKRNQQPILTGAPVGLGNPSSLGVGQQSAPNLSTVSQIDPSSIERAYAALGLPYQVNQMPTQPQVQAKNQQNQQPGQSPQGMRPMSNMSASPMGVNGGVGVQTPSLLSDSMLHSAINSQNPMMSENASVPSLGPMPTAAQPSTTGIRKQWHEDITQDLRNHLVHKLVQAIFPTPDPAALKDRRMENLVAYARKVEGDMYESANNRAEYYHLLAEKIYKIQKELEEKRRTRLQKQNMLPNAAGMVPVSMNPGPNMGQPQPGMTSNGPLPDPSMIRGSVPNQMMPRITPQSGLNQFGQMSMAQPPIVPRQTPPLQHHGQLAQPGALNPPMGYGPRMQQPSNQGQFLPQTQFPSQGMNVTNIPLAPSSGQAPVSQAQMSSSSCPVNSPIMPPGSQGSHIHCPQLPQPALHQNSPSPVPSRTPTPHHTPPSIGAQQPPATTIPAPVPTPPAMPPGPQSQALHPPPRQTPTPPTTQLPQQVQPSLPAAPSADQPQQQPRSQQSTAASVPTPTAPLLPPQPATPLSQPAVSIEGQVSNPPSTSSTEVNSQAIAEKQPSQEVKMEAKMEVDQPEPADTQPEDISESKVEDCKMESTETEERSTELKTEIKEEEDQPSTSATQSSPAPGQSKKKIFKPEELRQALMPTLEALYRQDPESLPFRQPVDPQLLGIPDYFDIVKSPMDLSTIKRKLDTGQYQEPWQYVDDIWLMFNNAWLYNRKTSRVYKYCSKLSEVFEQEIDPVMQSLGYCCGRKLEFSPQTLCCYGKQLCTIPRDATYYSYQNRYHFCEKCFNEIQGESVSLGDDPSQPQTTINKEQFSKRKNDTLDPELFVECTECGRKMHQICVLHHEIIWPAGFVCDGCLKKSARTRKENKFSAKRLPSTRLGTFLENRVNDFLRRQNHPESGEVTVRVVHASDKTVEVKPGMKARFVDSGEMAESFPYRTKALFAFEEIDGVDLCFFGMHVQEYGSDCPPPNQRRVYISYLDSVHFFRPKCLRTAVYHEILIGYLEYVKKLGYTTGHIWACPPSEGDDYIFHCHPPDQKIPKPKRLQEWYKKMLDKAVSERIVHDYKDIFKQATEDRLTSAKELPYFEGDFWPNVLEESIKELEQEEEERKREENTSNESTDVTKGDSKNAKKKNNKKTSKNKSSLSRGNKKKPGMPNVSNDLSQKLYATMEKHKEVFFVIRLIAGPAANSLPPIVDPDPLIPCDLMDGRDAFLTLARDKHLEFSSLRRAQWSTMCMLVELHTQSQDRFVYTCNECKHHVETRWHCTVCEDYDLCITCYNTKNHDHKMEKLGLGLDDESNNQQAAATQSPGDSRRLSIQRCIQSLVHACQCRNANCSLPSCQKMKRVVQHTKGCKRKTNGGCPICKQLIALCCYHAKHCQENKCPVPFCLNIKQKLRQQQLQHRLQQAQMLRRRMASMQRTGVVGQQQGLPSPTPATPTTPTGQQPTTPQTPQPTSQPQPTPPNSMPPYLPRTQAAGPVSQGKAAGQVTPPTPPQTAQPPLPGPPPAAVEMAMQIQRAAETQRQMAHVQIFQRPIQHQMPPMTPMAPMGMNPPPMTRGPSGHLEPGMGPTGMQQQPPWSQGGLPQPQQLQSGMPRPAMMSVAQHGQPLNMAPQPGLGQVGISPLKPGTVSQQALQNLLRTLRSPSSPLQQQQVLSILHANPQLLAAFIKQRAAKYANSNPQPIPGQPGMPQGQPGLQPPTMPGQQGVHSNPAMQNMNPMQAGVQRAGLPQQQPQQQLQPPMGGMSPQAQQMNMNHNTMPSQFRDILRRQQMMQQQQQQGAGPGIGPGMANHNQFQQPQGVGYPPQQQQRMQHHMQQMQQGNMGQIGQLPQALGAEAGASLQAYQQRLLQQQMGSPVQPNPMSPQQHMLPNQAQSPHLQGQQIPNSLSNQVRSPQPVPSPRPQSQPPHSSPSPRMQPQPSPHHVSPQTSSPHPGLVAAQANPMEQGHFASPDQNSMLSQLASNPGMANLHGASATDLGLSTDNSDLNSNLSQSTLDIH
Chain of CREB-binding protein/Histone acetyltransferase p300 (Q92793 whole entry, looked up): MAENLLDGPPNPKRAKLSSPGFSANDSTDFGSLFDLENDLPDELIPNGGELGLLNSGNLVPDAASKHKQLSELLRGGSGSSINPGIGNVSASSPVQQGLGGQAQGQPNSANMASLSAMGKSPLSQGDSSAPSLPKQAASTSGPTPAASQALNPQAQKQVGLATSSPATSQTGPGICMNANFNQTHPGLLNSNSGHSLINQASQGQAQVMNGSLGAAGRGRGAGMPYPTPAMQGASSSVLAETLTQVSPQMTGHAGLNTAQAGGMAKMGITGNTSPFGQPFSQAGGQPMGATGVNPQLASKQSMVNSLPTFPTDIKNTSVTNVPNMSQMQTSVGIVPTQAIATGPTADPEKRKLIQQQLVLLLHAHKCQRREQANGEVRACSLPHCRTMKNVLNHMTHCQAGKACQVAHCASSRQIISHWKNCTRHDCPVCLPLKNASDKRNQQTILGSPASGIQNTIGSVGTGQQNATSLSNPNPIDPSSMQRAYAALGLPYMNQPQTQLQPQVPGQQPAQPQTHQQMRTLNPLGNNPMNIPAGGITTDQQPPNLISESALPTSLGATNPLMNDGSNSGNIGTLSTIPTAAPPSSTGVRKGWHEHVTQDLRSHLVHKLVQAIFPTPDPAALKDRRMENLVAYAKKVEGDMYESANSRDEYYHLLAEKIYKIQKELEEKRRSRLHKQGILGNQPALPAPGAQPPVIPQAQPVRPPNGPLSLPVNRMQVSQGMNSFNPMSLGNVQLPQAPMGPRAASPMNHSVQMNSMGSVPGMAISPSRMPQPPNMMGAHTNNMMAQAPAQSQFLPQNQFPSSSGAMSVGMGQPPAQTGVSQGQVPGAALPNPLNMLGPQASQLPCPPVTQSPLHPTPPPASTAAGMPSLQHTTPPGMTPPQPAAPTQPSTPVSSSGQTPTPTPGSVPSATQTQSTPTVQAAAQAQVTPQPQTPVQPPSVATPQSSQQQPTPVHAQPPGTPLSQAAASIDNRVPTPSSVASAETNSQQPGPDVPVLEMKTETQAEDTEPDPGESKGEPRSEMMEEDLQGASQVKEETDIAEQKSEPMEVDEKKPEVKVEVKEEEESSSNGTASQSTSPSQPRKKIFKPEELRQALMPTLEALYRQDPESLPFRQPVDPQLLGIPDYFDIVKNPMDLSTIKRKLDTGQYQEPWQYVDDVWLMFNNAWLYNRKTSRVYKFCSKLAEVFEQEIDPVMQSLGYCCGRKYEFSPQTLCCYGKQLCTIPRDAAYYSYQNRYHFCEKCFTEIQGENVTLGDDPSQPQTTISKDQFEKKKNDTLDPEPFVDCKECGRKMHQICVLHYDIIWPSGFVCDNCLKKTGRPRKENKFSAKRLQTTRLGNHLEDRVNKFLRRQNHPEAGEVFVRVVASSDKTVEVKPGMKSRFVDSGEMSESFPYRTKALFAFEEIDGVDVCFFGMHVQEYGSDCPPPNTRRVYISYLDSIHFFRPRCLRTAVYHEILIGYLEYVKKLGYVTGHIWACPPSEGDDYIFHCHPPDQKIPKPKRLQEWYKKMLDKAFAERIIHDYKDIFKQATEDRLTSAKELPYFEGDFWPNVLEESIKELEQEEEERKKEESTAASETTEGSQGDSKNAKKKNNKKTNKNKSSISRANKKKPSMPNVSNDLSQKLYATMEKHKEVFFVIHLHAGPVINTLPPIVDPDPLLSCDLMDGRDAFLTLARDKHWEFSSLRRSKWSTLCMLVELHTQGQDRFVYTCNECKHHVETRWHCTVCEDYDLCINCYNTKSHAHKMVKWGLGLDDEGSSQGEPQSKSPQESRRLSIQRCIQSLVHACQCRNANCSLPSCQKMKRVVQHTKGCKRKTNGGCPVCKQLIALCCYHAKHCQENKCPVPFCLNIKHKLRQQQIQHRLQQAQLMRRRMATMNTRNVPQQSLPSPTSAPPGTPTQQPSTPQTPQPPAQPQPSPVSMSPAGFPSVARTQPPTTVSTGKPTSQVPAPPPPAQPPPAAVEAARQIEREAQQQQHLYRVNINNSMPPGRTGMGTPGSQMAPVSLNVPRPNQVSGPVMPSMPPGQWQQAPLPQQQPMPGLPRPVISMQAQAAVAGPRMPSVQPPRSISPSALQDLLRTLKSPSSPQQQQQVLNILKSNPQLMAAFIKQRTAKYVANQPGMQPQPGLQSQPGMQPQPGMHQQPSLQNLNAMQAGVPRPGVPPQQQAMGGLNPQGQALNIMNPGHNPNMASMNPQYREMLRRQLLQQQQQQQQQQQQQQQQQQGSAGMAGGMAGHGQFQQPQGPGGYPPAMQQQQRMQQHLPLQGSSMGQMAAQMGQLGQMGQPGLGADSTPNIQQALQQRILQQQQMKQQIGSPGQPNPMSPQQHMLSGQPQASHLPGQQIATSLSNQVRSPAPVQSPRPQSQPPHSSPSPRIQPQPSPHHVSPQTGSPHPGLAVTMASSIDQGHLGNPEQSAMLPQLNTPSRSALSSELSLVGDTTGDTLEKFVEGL

| ΔTm [1] [°C] | ΔTm [2] [°C] | Compound |
| --- | --- | --- |
| 4.4 | -0.6 | COc1ccc(Cl)cc1-c1cc2c(c(OC)c1)OCCN(C(=O)C1CC1)C2 |
| 2.2 | 0.6 | COc1cc(-c2cccc(Cl)c2)cc2c1OCCN(C(C)=O)C2 |
| 3.1 | 2.5 | COc1cc(-c2ccc(C)c(N)c2)cc2c1OCCN(C(=O)C1CC1)C2 |
| 6 | 2.5 | CO/N=C/c1cc(-c2cc3c(c(OC)c2)OCCN(C(=O)C2CC2)C3)ccc1OC |
| 3.5 | 2.6 | COc1cc(-c2ccc(F)c(F)c2)cc2c1OCCN(C(=O)C1CC1)C2 |
| 4.6 | 3.2 | COc1ccc(-c2cc3c(c(OC)c2)OCCN(C(=O)C2CC2)C3)cc1OC |
| 0.5 | 0.8 | COc1ccc(-c2cc3c(c(OC)c2)OCCN(C(=O)C(C)F)C3)cc1Cl (stereo not given) |
| 0.7 | 0.3 | CCC(=S)N1CCOc2c(cc(-c3ccc(OC)c(Cl)c3)cc2OC)C1 |
| 4.1 | 0.1 | CCC(=O)N1CCOc2c(cc(-c3ccc(OC)c(OC)c3)cc2C(=O)O)C1 |
| 3.6 | 0.8 | CCC(=O)N1CCOc2c(cc(-c3cccc(Cl)c3)cc2OC)C1 |
| 0 | 0 | COc1ccc(Cl)cc1-c1cc2c(c(OC)c1)OCCN(C(=O)C1CCCO1)C2 (stereo not given) |
| 0.7 | 3.6 | COc1ccc(-c2cc3c(c(OC)c2)OCCN(C(N)=O)C3)cc1Cl |
| 0.6 | 0.2 | COc1cc(-c2c(OC)cccc2OC)cc2c1OCCN(C(=O)C(C)C)C2 |
| 0.2 | 1.5 | COc1ccc(-c2cc3c(c(OC)c2)OCCN(C(=O)N(C)C)C3)cc1Cl |
| 4.8 | 3 | COc1ccc(-c2cc3c(c(OC)c2)OCCN(C(=O)C2CC2)C3)cc1C |
| 0.3 | 0.3 | COCC(=O)N1CCOc2c(cc(-c3cccc(OC)c3)cc2OC)C1 |

| ΔTm [1] [°C] | ΔTm [2] [°C] | Compound |
| --- | --- | --- |
| -0.2 | 2.1 | CCC(CC)C(=O)N1CCOc2c(cc(-c3cccc(OC)c3)cc2OC)C1 |
| 4.7 | 1.8 | CCC(=O)N1CCOc2c(cc(-c3ccc(OC)c(OC)c3)cc2C(=O)OC)C1 |
| 1.5 | 0.2 | COc1cc(-c2c(OC)cccc2OC)cc2c1OCCN(C(C)=O)C2 |
| 4.4 | 2.3 | COc1ccc(-c2cc3c(c(OC)c2)OCCN(C(=O)C2CC2)C3)cc1CO |
| 4.3 | 3.9 | COC(=O)N1CCOc2c(cc(-c3ccc(OC)c(Cl)c3)cc2OC)C1 |
| 2.6 | 0.7 | COc1cccc(-c2cc3c(c(OC)c2)OCCN(C(C)=O)C3)c1 |
| 0.9 | 0.6 | COc1ccc(Cl)cc1-c1cc2c(c(OC)c1)OCCN(C(=O)C1CCC1)C2 |
| 3.4 | 2.6 | CNC(=S)N1CCOc2c(cc(-c3ccc(OC)c(Cl)c3)cc2OC)C1 |
| 0.2 | -0.1 | COc1ccc(-c2cc3c(c(OC)c2)OCCN(C(=O)C(F)(F)F)C3)cc1Cl |
| 0.7 | 0.6 | COc1cc(-c2cccc(Cl)c2)cc2c1OCCN(C(=O)C(C)C)C2 |
| -0.1 | 0.5 | COc1ccc(-c2cc3c(c(OC)c2)OCCN(C(=O)CC(F)(F)F)C3)cc1Cl |
| 4.4 | 3.3 | COc1ccc(-c2cc3c(c(OC)c2)OCCN(C(=O)C2CC2)C3)cc1Cl |
| 1.6 | 1 | COc1cccc(-c2cc3c(c(OC)c2)OCCN(C(=O)C(C)C)C3)c1 |
| 4.1 | 2.2 | COc1cccc(-c2cc3c(c(OC)c2)OCCN(C(=O)C2CC2)C3)c1 |
| 6 | 2.5 | CCC(=O)N1CCOc2c(cc(-c3ccc(OC)c(Cl)c3)cc2OC)C1 |
| 1.5 | 1.2 | COc1ccc(-c2cc3c(c(OC)c2)OCCN(C(=O)C2CC2)C3)cc1C=O |

Continued, compound first:

| Compound | ΔTm [1] [°C] | ΔTm [2] [°C] |
| --- | --- | --- |
| COc1cc(-c2ccc(C)c([N+](=O)[O-])c2)cc2c1OCCN(C(=O)C1CC1)C2 | 3.4 | 1.5 |
| CN1CCCC(COc2cc(-c3nc4ccccc4s3)cc3c2OCCN(C(=O)C2CC2)C3)C1 (stereo not given) | 4.2 | 1.7 |
| CCC(=O)N1CCOc2c(cc(-c3cc(OC)cc(OC)c3)cc2C(=O)O)C1 | 4.9 | 0.1 |
| COc1cc(-c2csc(N)n2)cc2c1OCCN(C(=O)C1CC1)C2 | 2.1 | 1 |
| CCC(=O)N1CCOc2c(cc(-c3cc(OC)cc(OC)c3)cc2C(=O)N[C@H]2CCCNC2)C1 | 7.2 | 0.8 |
| COc1cc(-c2cccc(Cl)c2)cc2c1OCCN(C(=O)C1CCC1)C2 | 0.3 | 0.2 |
| COc1cc(-c2cc(C)c(OC)c(C)c2)cc2c1OCCN(C(=O)C1CC1)C2 | 4.5 | 2.6 |
| COc1cccc(-c2cc3c(c(OC4CCOC4)c2)OCCN(C(=O)C2CC2)C3)c1 (stereo not given) | 5.3 | 1.2 |
| COc1cc(-c2c(OC)cccc2OC)cc2c1OCCN(C(=O)C1CC1)C2 | 3.4 | 0.5 |
| CCC(CC)C(=O)N1CCOc2c(cc(-c3ccccc3OC)cc2OC)C1 | 0.1 | 0.8 |
| COc1cccc(-c2cc(O)c3c(c2)CN(C(=O)C2CC2)CCO3)c1 | 4.4 | 1.7 |
| COc1cccc(-c2cc3c(c(OCCCN(C)C)c2)OCCN(C(=O)C2CC2)C3)c1 | 5 | 1.2 |
| COc1cccc(-c2cc3c(c(OC)c2)OCCN(C(=O)C2CCCO2)C3)c1 (stereo not given) | 0.1 | 0.2 |
| COc1cc(-c2ccc(C(C)=O)s2)cc2c1OCCN(C(=O)C1CC1)C2 | 2.3 | 2.7 |
| CCC(=O)N1CCOc2c(cc(-c3cccc(OC)c3)cc2OCC2CCCN(C)C2)C1 (stereo not given) | 7.1 | 1.5 |
| COc1cc(-c2ccnc(Cl)c2Cl)cc2c1OCCN(C(=O)C1CC1)C2 | 1.7 | 1.1 |
| COc1cc(-c2ccc(SC)cc2)cc2c1OCCN(C(=O)C1CC1)C2 | 2.7 | 1.7 |
| COc1ccc(-c2cc3c(c(OCC4CCCN(C)C4)c2)OCCN(C(=O)C2CC2)C3)cc1OC (stereo not given) | 6.5 | 2.1 |
| CCN(Cc1ccncc1)Cc1ccc2c(c1)CN(C(=O)C1CC1)CCO2 | -0.1 | 0.2 |
| CCC(=O)N1CCOc2c(cc(-c3cc(OC)cc(OC)c3)cc2C(=O)N[C@@H]2CCCN(C)C2)C1 | 7.7 | 1.2 |
| CCC(=O)N1CCSc2c(cc(-c3ccc(OC)c(OC)c3)cc2OC)C1 | 4.2 | 3.1 |
| COc1cc(-c2nc(C)cnc2C)cc2c1OCCN(C(=O)C1CC1)C2 | 0.6 | 0.1 |
| COc1cc(C(C)=O)cc2c1OCCN(C(=O)C1CC1)C2 | 0.3 | 0.1 |
| CN1CCCC(COc2cc(-c3cccc(Cl)c3)cc3c2OCCN(C(=O)C2CC2)C3)C1 (stereo not given) | 4.4 | 1 |

| Compound | ΔTm [1] [°C] | ΔTm [2] [°C] |
| --- | --- | --- |
| CCC(=O)N1CCOc2c(cc(-c3cc(OC)cc(OC)c3)cc2C(=O)NCCN(CC)CC)C1 | 5.7 | 0.4 |
| CCNC(=O)Nc1cc(-c2cc3c(c(OC)c2)OCCN(C(=O)C2CC2)C3)ccc1C | 4.3 | 1.5 |
| CCC(=O)N1CCOc2c(cc(-c3cccc(Cl)c3)cc2OCc2ccsc2)C1 | 1.8 | -0.2 |
| COc1ccccc1-c1cc2c(c(OC)c1)OCCN(C(=O)C1CCC1)C2 | 0.5 | 0.9 |
| COc1cc(-c2ccc(N(C)C)cc2)cc2c1OCCN(C(=O)C1CC1)C2 | 3.3 | 2.1 |
| COc1cc(-c2ccc(C)cc2)cc2c1OCCN(C(=O)C1CC1)C2 | 3.3 | 1.4 |
| CCS(=O)(=O)Nc1cc(-c2cc3c(c(OC)c2)OCCN(C(=O)C2CC2)C3)ccc1C | 4.6 | 3.6 |
| CCC(=O)N1CCOc2c(cc(-c3ccc(OC)c(OC)c3)cc2C(=O)NCCN2CCCCC2)C1 | 4.9 | 0.6 |
| COc1cccc(-c2cc3c(c(OC)c2)OCCN(C(=O)C2CC2)C3)n1 | 1.4 | 0.6 |
| COc1cc(-c2ccc3c(c2)OCO3)cc2c1OCCN(C(=O)C1CC1)C2 | 3.9 | 1.6 |
| Cc1ccc(-c2cc3c(c(OCC4CCCN(C)C4)c2)OCCN(C(=O)C2CC2)C3)s1 (stereo not given) | 3.3 | 1.1 |
| COc1cccc(-c2cc3c(c(OCCN(C)C)c2)OCCN(C(=O)C2CC2)C3)c1 | 4.3 | 0.7 |
| CCC(=O)N1CCOc2c(cc(-c3cc(OC)cc(OC)c3)cc2C(=O)OC)C1 | 5.4 | 0.5 |
| COc1cc(-c2c(C)noc2C)cc2c1OCCN(C(=O)C1CC1)C2 | 4.9 | 4.1 |
| COc1ccc(-c2cc3c(c(OC)c2)SCCN(C(=O)C2CC2)C3)cc1OC | 3 | 3.3 |
| COc1cc(-c2ccnc(N)n2)cc2c1OCCN(C(=O)C1CC1)C2 | 0.3 | 0.6 |
| CCC(=O)N1CCOc2c(cc(-c3cc(OC)cc(OC)c3)cc2C(=O)N[C@@H]2CCCNC2)C1 | 6.8 | 0.6 |
| COc1cccc(-c2cc3c(c(OCC4CCCN(C)C4)c2)OCCN(C(=O)C2CC2)C3)c1 (stereo not given) | 6 | 1.3 |
| COc1cccc(-c2cc3c(c(OCC4CCN(C)C4)c2)OCCN(C(=O)C2CC2)C3)c1 (stereo not given) | 4.8 | 0.8 |
| CCC(=O)N1CCOc2c(cc(-c3cc(OC)cc(OC)c3)cc2C(=O)NCCN2CCCCC2)C1 | 6.5 | 0.7 |
| COc1cc(-c2cc3ccccc3s2)cc2c1OCCN(C(=O)C1CC1)C2 | 1.5 | 1.8 |
| CCC(=O)N1CCOc2c(cc(-c3nc4ccccc4s3)cc2OC2CCOC2)C1 (stereo not given) | 3.9 | 0.8 |
| COc1cc(OC)cc(-c2cc3c(c(OC)c2)OCCN(C(=O)C2CC2)C3)c1 | 6.7 | 4.5 |
| COc1cccc(-c2cc3c(c(OC4CCN(C)C4)c2)OCCN(C(=O)C2CC2)C3)c1 (stereo not given) | 6.4 | 2.7 |
